Screening data: PubChem, Johns Hopkins Ion Channel Center
Sampled rows, rich in hits. Any-hit rate of the full collection: about 3.8%.
hERG protect = hERG rescue from dofetilide block, primary screen, cell-based, CHO-hERG, FluxOR thallium flux, dofetilide IC70; Voltage-gated inwardly rectifying potassium channel KCNH2 (Homo sapiens), Q12809; dofetilide IC70 present; activation (rescue from dofetilide block), less the hit threshold, % at 10 µM; actives 0.51% (n = 310,000); AID 1511, 2009;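 active = activation above the mean of controls blocked by dofetilide plus 5 SD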;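 note: thallium influx through hERG after potassium depolarization seen as dye fluorescence rise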
KCNK9 inh = KCNK9 potassium channel inhibitors, primary screen, HEK293 cells, thallium flux. Potassium channel subfamily K member 9 (Homo sapiens), Q9NPC2. FluxOR thallium flux fluorescence; hits give low values. B-score at 10 µM. actives 1.2% (n = 310,000);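 active = ratio B-score over 3 SD below the library mean, with starting fluorescence within 5 SD of its mean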;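 note: negative B-score means less thallium flux so channel inhibition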
KCNQ1 pot = potentiators or activators of KCNQ1 channel, primary screen, cell-based, thallium flux, high-throughput | CHO-K1 KCNQ1, thallium flux FluxOR fluorescence; hits give high values | B-score at 10 µM | AID 2648, 2010 | actives 0.35% (n = 310,000);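 active = fluorescence ratio B-score, a plate-corrected score, at least three library SD, with initial intensity B-score within 5 SD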
Target sequence (P51787 whole entry, looked up): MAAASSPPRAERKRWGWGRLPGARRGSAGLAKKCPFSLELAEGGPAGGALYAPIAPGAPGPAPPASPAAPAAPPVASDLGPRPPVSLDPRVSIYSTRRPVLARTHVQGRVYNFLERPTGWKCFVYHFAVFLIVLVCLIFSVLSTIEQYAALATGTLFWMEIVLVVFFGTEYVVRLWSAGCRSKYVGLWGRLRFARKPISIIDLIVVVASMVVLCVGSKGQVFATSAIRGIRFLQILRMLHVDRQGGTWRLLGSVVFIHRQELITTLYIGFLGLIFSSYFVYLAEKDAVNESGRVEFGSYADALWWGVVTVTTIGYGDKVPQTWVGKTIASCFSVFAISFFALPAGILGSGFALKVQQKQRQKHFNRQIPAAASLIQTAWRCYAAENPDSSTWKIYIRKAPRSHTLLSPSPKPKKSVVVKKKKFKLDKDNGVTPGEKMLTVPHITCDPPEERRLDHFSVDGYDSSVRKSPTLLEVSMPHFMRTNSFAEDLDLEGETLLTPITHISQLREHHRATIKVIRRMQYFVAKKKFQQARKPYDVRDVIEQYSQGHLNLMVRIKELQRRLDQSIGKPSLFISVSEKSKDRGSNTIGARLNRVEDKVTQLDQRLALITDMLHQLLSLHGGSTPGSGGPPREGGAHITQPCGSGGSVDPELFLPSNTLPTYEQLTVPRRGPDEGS
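Assay system: stable KCNQ1 CHO-K1 line; medium: assay buffer, equal DMSO in all wells; timing: 90 min dye loading and 20 min compound exposure, both at room temperature; technique: kinetic FluxOR thallium fluorescence, 10-s 1-Hz baseline, 110-s post-stimulus read; read-out basis: B score of baseline-normalized fluorescence ratio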
KCNQ1 inh = inhibitors of human KCNQ1 channel, primary screen, cell-based, thallium flux, high-throughput | Potassium voltage-gated channel subfamily KQT member 1 (Homo sapiens), P51787 | CHO-K1 KCNQ1, FluxOR thallium flux fluorescence; hits give high values | B-score at 10 µM | actives 1.3% (n = 310,000) | AID 2642, 2010;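 active = compounds whose thallium flux B-score, printed positive for inhibition, exceeds three library SD while starting fluorescence stays within three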;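 note: channel opened by potassium depolarization with thallium stimulus after 20 min compound exposure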
KCNK3 inh = human KCNK3 channel inhibitors, primary screen, CHO cells, FluxOR thallium flux, B-score | FluxOR fluorescence; hits give low values | B-score at 10 µM | Potassium channel subfamily K member 3 (Homo sapiens), O14649 | actives 0.84% (n = 340,000);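 active = B-score under library mean minus 4 SD, starting fluorescence ratio at most library mean plus 5 SD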;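 note: more negative B-score means stronger inhibition of thallium flux through KCNK3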
Kir21 block = inhibitors of mouse Kir2.1 inward-rectifier potassium channel | Inward rectifier potassium channel 2 (Mus musculus), P35561 | HEK293-Kir2.1, FluxOR thallium flux fluorescence; hits give low values | B-score at 10 µM | actives 0.85% (n = 310,000);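 active = fluorescence ratio B-score at or below minus 3 SD of library scores, with starting-brightness B-score within 2 SD, cut at about -4.2 in these data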;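 note: channel flux triggered by added potassium and thallium sulfate stimulus; B-score of peak minus minimum fluorescence over baseline after thallium stimulus; more negative B-score means stronger Kir2.1 block with less thallium influx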
Numbers without * were called inactive; i = inactive; nt = no result shown.

SMILES | hERG protect | KCNK9 inh | KCNQ1 pot | KCNQ1 inh | KCNK3 inh | Kir21 block
CCn1c(Cn2nnc(-c3ccccc3)n2)nnc1SCC(=O)Nc1ccc(C(C)=O)cc1 | 4.6* | i | i | i | i | -0.67
CC1c2ccsc2CCN1S(=O)(=O)c1ccccc1 (configuration not stated) | -15 | i | i | i | i | -6.8*
O=CNc1ccccc1 | nt | nt | nt | nt | i | nt
Cc1nnc(Sc2cc(NCCCO)c([N+](=O)[O-])c3nonc23)s1 | -24 | -7.2* | i | 10* | i | -7.1*
CC(C)CN(C(=O)COC(=O)CSc1ccc(Br)cc1)C1CCS(=O)(=O)C1 (configuration not stated) | nt | nt | nt | nt | i | nt
CCc1ccc2oc(-c3ccc(NC(C)=O)cc3)nc2c1 | -6 | i | i | i | i | 0.77
Cc1oc2c(cc(NS(=O)(=O)c3ccc(C(C)C)cc3)c3ccccc32)c1C(=O)O | -10 | i | i | 9* | i | -1.5
COC(=O)[C@]1(Cc2ccccc2)N[C@H](c2ccc(-c3cc(C(C)=O)cs3)cc2)[C@@H]2C(=O)N(C)C(=O)[C@@H]21 | -4 | i | i | i | i | 0.33
CCCCN1C(=O)C(=O)N(CC(=O)c2cc(C)n(-c3cc(C)on3)c2C)C1=O | nt | nt | nt | nt | i | nt
N#CCc1ccccc1C(=O)OCC(=O)N(Cc1ccccc1)Cc1ccccc1 | nt | nt | nt | nt | -9.4* | nt
Cc1nc(N2CCN(c3ccccn3)CC2)c2c(C)c(C(=O)Nc3c(F)cc(F)cc3Br)sc2n1 | -18 | i | i | 6* | i | -0.71
CCN(CC(=O)Nc1c(F)cccc1F)C(=O)c1ccc(N2CCCCC2)c([N+](=O)[O-])c1 | -6 | i | i | i | i | -0.33
OC(c1ccc(F)cc1)(C1CCCCC1)C(CN1CCOCC1)c1ccccc1 (configuration not stated) | -7 | i | i | 8* | i | -0.78
CCOc1ccc(OCC)c(NC(=O)CCCN2C(=O)c3cccnc3C2=O)c1 | 7.5* | i | i | i | i | 0.1
CN1CCCC(OC(=O)c2cccc(Cl)c2)C1 (configuration not stated) | -11 | i | i | i | i | 0.49
COc1ccc(C(=O)N2CCC(C(=O)NC3CC3)CC2)cc1 | -2 | i | i | i | i | -0.41
NC(=O)CCN1CCN(CCOC2Cc3cc(Cl)ccc3Sc3ccccc32)CC1 (configuration not stated) | -11 | i | i | i | i | -6.4*
Cc1ccc(S(=O)(=O)/C(C#N)=C/c2c(N3CCN(C)CC3)nc3ccccn3c2=O)cc1 | -14 | i | i | i | i | 0.14
COc1ccc(Cn2c(=O)oc3ccc(C)cc32)cc1OC | -22 | i | i | i | i | -4.2*
CCOc1ccc(OCc2cccc(C(=O)Nc3ccc(CN4CCCCC4)cc3)c2)cc1 | -22 | i | i | 6* | i | -1.9
COc1ccc2nc(NC(=S)NC(=O)c3ccco3)sc2c1 | 31* | i | 25* | i | i | -0.16
CN(CCOc1ccc(Cl)cc1)CC(O)c1ccccc1 (configuration not stated) | -4 | i | i | i | i | 0.02
COc1ccc(F)cc1C1=CC(=O)C[C@H](c2ccc3c(c2)OCO3)C1 | nt | nt | nt | nt | i | nt
CCN(CC)S(=O)(=O)c1cccc(NC(=O)CCNC(=O)NC23CC4CC(CC(C4)C2)C3)c1 | -13 | i | i | 8* | i | 0.79
Cc1cc(C)c(S(=O)(=O)c2ccccc2C)c(N(C)C)n1 | -6 | i | i | i | i | -1.9
SMILES | hERG protect | KCNK9 inh | KCNQ1 pot | KCNQ1 inh | KCNK3 inh | Kir21 block
CCC(C(=O)Nc1cc(Cl)ccc1OC)c1ccccc1 (configuration not stated) | -5 | -7.3* | i | i | i | -1.8
Cc1c(C(=O)O)sc2[nH]c(=O)n(Cc3ccccc3)c(=O)c12 | -4 | i | i | i | i | 0.71
Cc1ccc(NC(=O)CC(O)(C(F)(F)F)C(F)(F)F)c(Br)c1 | -11 | i | i | 6* | i | 2.4
Cc1cccc(NC(=S)NC(=O)c2ccco2)c1C | 22* | i | 33* | i | i | 0.18
COc1cc2ncc(C(=O)c3ccccc3)c(N3CCN(Cc4ccccc4)CC3)c2cc1OC | -16 | i | i | i | i | -0.77
CC(NC(=O)COC(=O)[C@@H]1CCCN1S(=O)(=O)c1ccccc1F)C12CC3CC(CC(C3)C1)C2 (some centres not stated) | -11 | -6.8* | i | i | i | 0.05
CCc1nccn1S(=O)(=O)c1ccc2ccc(C)cc2c1 | 27* | i | 28* | i | i | -1.2
CN1/C(=C\C=[N+](C)c2ccccc2)C(C)(C)c2ccccc21 | -18 | i | i | 8* | i | -3.1
c1ccc(CN2C3=NCCN3c3ccccc32)cc1 | -6 | i | i | i | i | -1.4
Oc1ccccc1-c1nc2c3ccccc3c3ccccc3c2[nH]1 | -3 | i | i | 6* | i | 0.23
Cc1ccc(C(=O)NCCC(=O)NCc2cc(=O)n(C)c(=O)n2C)cc1 | -6 | i | 8* | i | i | 1.2
O=C(CCc1ccccc1)N/N=C\C1CC=CCC1 (configuration not stated) | -10 | i | i | i | i | 0.35
Cc1ccnc(NS(=O)(=O)c2ccc(NC(=O)Cc3ccc(Br)cc3)cc2)n1 | -6 | i | i | i | i | -0.34
CCC(C)(C)NC(=O)CN(Cc1ccc(OC)cc1)C(=O)CCC(=O)Nc1nccs1 | -12 | i | i | i | i | -0.91
O=C(Nc1ncc([N+](=O)[O-])s1)c1cccc([N+](=O)[O-])c1 | -25 | i | i | 8* | i | -2.8
CCCCCCCCCc1nc2sc3c(c2c(=O)n1NC(=O)c1ccc([N+](=O)[O-])cc1)CC(C)(C)OC3 | -10 | i | i | 7* | i | -0.18
COc1ccc(-c2nnc(CSc3nc4ccccc4c(=O)n3CC(C)C)o2)cc1OC | -5 | i | i | i | -9.5* | -0.86
O=C(Nc1ncc(Cc2cccc(Cl)c2)s1)c1cccs1 | -4 | -6.7* | i | i | i | -1.5
CCCCn1c(N)c(N(CC(C)C)C(=O)c2oc3c(Cl)cccc3c2C)c(=O)[nH]c1=O | -16 | i | i | i | i | -0.51
O=C(NC(=S)Nc1cc(Cl)ccc1N1CCOCC1)c1ccc(-c2cccc(Cl)c2)o1 | -8 | i | i | i | i | -1.4
COc1ccc(-n2c(NC(=O)c3ccc(Br)o3)c(C#N)c3nc4ccccc4nc32)cc1 | -14 | i | i | 7* | nt | 0.85
COc1ccc(C(=O)/C(=C\c2ccco2)N2C=CC=CC2=C(C#N)C#N)cc1 | -19 | i | i | i | i | -9.9*
